Shown are actives, neighbours in structure and some others; about 2.6% of the full set was active somewhere.
Vif imaging: HIV Vif inhibition. HEK293T cells, Vif self-association by quenched fluorescence, imaging, 24 h. actives 0.35% (n = 340,000). inhibition, % at 7.49 µM; in the data active = inhibition above about 50%, passing the limit was not always enough; inconclusive = no clear call, values can overlap the other calls; inactive = below about 31%
esBAF inh: blocks esBAF chromatin remodeling in mouse ES cells; Bmi1-luciferase knock-in reporter, 24 h; 100% = twice the neutral-well signal; reporter increase, % at 12.5 µM; AID 602393; actives 2% (n = 350,000); in the data active = activation above about 40%; inconclusive = no clear call, values can overlap the other calls;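 note: 0% = median of the plate's neutral control wells and 100% = double that signal; a rise in the Bmi1 reporter signal indicates esBAF inhibition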
Wnt act: Wnt/beta-catenin pathway activation; Wnt/beta-catenin reporter cell assay, activator, plate reader; actives 1.2% (n = 300,000); activation, % at 9.35 µM; in the data active = activation above about 30%, passing the limit was not always enough; inconclusive = no clear call, values can overlap the other calls;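 note: 0% = neutral control wells and 100% = positive control wells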
XiGFP reactiv: activators of X-chromosome reactivation in mouse fibroblasts; XiGFP mouse fibroblasts, % GFP-positive cells imaging, 3 d; cells co-treated with 5-aza-dC sensitizer; scaled so ellipticine positive control = 100%; activation, % at 7.58 µM; actives 0.055% (n = 360,000);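 active = mean normalized replicate activation at least 10% and every replicate at or above 10%; inconclusive = only one of the two criteria met; inactive = mean below 10% and not all replicates reach 10%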;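 note: 0% = median of on-plate neutral control wells and 100% = ellipticine 6 µM median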
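Material: XiGFP fibroblasts, SV40-immortalized. Buffer or medium: DMEM plus 5-aza-dC sensitizer. Compound: single concentration per compound, delivered by pin transfer. Times: 3 days compound exposure. Controls: ellipticine 6 µM.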
MITF act: increases MITF-driven TRPM1 promoter luciferase signal; actives 0.75% (n = 300,000); activation, % at 12.5 µM; SK-MEL-5 TRPM1-promoter luciferase, 24 h; % of positive control, neutral wells = 0; AID 588334;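 active = mean activation of at least 80% with every replicate also reaching 80%; inconclusive = mean reaches 80% but some replicate falls short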;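 note: 0% = neutral control wells and 100% = parthenolide positive control wells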
The depositor's hits bear a star; u = inconclusive; x = not tested or not shown.

SMILES	Vif imaging	esBAF inh	Wnt act	XiGFP reactiv	MITF act
Nc1cccc2cc(-c3ccccc3)oc12	-8	91*	-2	0	115*
Cc1noc(C)c1NC(=O)N(C)C[C@@H]1OCCCC[C@@H](C)Oc2ccc(NC(=O)CCC(F)(F)F)cc2C(=O)N([C@H](C)CO)C[C@@H]1C	x	1	x	0	x
C/C(=N/NC(=O)c1ccco1)c1ccc(NC(=O)c2ccc(F)cc2)cc1	x	89*	48*	0	54
COc1ccc(/C=C/c2nc3ccccc3n2Cc2ccc(OC)c(OC)c2)cc1	-5	u	23	0	108*
CCOc1ccc(N(CC(=O)Nc2ccc(OC)cc2)S(C)(=O)=O)cc1	-2	33	-1	x	x
C=CCOc1c(CNc2ccc(C(=O)O)cc2)cccc1OCC	2	44*	x	x	65
Cc1ccccc1N=C1NC(=O)/C(=C/c2cccn2C)S1	2	x	0	0	5
O=C(Nc1ccc(-c2nc3cccnc3s2)cc1)c1cccnc1Cl	x	-7	38*	1	54
O=C(Nc1cc(F)ccc1F)N[C@H]1CC[C@@H](CCNC(=O)c2cnccn2)O[C@H]1CO	x	9	x	0	x
Cn1c(-c2ccc(F)cc2)cnc1SCC(=O)N1CCCCC1	-5	-9	35*	x	x
C[C@H](CO)N1C[C@H](C)[C@@H](CN(C)Cc2cncnc2)Oc2ncc(-c3ccc(C#N)cc3)cc2C1=O	x	-6	x	-1	x
O=C(Cn1cnc2c(nnn2-c2ccccc2)c1=O)N1CCOCC1	-15	-1	-2	0	4
COc1ccccc1OCc1csc(N)n1	-5	0	0	0	9
COc1ccc(S(=O)(=O)Nc2ccc3c(c2)C(=O)N([C@H](C)CO)C[C@@H](C)[C@@H](CN(C)C(=O)Nc2ccc(F)cc2)O3)cc1	x	-3	x	-1	x
CO[C@H]1CN(C)C(=O)c2ccc(NC(=O)NC(C)C)cc2OC[C@@H](C)N(S(C)(=O)=O)C[C@@H]1C	x	x	x	0	x
COc1ccc(CN(C)C[C@@H]2Oc3ccc(NC(=O)Nc4c(C)noc4C)cc3C(=O)N([C@H](C)CO)C[C@H]2C)cc1	x	-2	x	-1	x
COc1cccc(Nc2nc(CN3CCOCC3)nc3sc4c(c23)CCCC4)c1	96*	-1	0	0	-6
O=C(CN(C(=O)c1cc2c(s1)CCC2)C1CCCC1)NCc1cccs1	2	-1	50*	x	-5
C[C@H](CO)N1C[C@H](C)[C@H](CN(C)C(=O)NC2CCCCC2)OCCCC[C@H](C)Oc2ccc(NS(=O)(=O)c3cn(C)cn3)cc2C1=O	x	1	x	0	x
CCOC(=O)/C=C/c1ccc2oc3ccccc3c(=O)c2c1	-16	49*	23	0	97*
O=C(Nc1ccccn1)C12CC3CC(C1)CC(C(=O)Nc1ccccn1)(C3)C2	1	x	-2	x	8
c1cc(-c2ccc(N3CCOCC3)cc2)n2ccnc2c1	-3	57*	26	0	x
Nc1nc(COc2ccc3ccccc3c2)cs1	-3	59*	x	x	104*
Cc1noc(C)c1S(=O)(=O)N(C)C[C@@H]1OCCCC[C@H](C)Oc2ccc(NC(=O)CCCN(C)C)cc2C(=O)N([C@H](C)CO)C[C@@H]1C	x	2	x	0	x
O=C(Cc1ccccc1)Nc1nnc(-c2ccco2)s1	3	48*	x	x	60
SMILES	Vif imaging	esBAF inh	Wnt act	XiGFP reactiv	MITF act
CCCN(C)C[C@@H]1OCCCC[C@H](C)Oc2ccc(NC(=O)Nc3ccc4c(c3)OCO4)cc2C(=O)N([C@H](C)CO)C[C@@H]1C	x	-5	x	1	x
CC(=O)c1ccc(NC(=O)CSc2nc(C3CC3)nc3ccccc23)cc1	51*	6	-5	0	-4
Cc1ccc2c(c1)c1cccc3c1n2CCN3CCC(N)=O	-9	75*	x	x	76
Cc1cc(OCc2ccc(C(=O)n3cccn3)o2)ccc1Cl	5	x	47*	x	11
O=c1c2ccccc2nc2c3ccccc3c(NCc3ccccn3)nn12	2	x	49*	0	16
Clc1ccc(COn2c(-c3ccccc3)nc3ccccc32)cc1	6	2	x	x	8
CCN(CC)S(=O)(=O)c1cccc(NC(=O)c2cc3ccccc3o2)c1	-10	u	9	x	8
C[C@H](CO)N1C[C@H](C)[C@H](CN(C)C(=O)NC2CCCCC2)OCCCC[C@H](C)Oc2ccc(NC(=O)Nc3cccc4ccccc34)cc2C1=O	x	5	x	0	x
CCc1nc2cc3sc(CC)nc3cc2s1	6	76*	16	0	64
Cc1ccc(CONC(=O)/N=C/N(C)C)cc1	63*	-7	x	x	x
COc1ccccc1-c1ccc([C@@H]2[C@H](CO)N3CCCCN(S(=O)(=O)c4cn(C)cn4)C[C@@H]23)cc1	x	-4	x	0	x
O=C(Nc1ncccc1Cl)c1cc2ccccc2o1	14	u	46*	0	51
C[C@H]1CN([C@@H](C)CO)C(=O)c2cc(NC(=O)CCCN(C)C)ccc2O[C@H]1CN(C)S(=O)(=O)c1ccc(Cl)cc1	x	2	x	0	x
C[C@@H]1CN([C@@H](C)CO)C(=O)c2cc(C3=CCCC3)cnc2O[C@@H]1CN(C)Cc1ccccc1F	x	-3	x	x	x
C[C@H]1CN([C@@H](C)CO)C(=O)Cc2cc(NS(=O)(=O)c3cn(C)cn3)ccc2O[C@@H]1CN(C)Cc1ccc(C(=O)O)cc1	x	-1	x	0	x
O=C(COc1ccc2ccccc2c1)N1CCN(c2ccccc2)CC1	15	-5	-1	0	-11
CC=Cc1ccc2n(c1=O)C[C@@H]1[C@@H](CO)[C@H](C(=O)NC3Cc4ccccc4C3)N(CC3CCCC3)[C@H]21 (mixture of isomers)	x	x	x	0	x
Cc1ccc(S(=O)(=O)Nc2ccc3c(c2)C(=O)N([C@@H](C)CO)C[C@H](C)[C@H](CN(C)C(=O)Nc2ccccc2)OCCCC[C@H](C)O3)cc1	x	6	x	-1	x
Cc1cccc2c(N=NC(=O)C(C)n3cnc4ccccc4c3=O)c(O)[nH]c12 (stereo not drawn)	-3	x	-2	0	-12
O=C(Nc1nc2ccc(Cl)cc2s1)C1CCCO1 (stereo not drawn)	-8	49*	x	x	61
c1ccc(-c2cc(N3CCCCCC3)n[nH]2)cc1	16	58*	x	x	2
CN1CCN(/N=C/c2ccc(OCc3ccccc3)cc2)CC1	-5	40	16	0	85*
O=C(NCCc1cccc(Cl)c1)c1ccc2c(c1)OCO2	0	x	45*	0	27
N/C(=N\OC(=O)c1cc(Cl)ccc1Cl)c1cccnc1	30	52*	x	x	x
Cc1cnc(C(=O)Nc2ccc(C(C)C)cc2)cn1	9	x	39*	0	131*
CCc1ccc2[nH]c(C(=O)Nc3ccc(Br)c(C)n3)cc2c1	-6	44*	16	0	66
CC(=O)c1c(C)[nH]c(C(=O)OCC(=O)NCc2ccc(Cl)cc2)c1C	-6	10	1	0	x
COC(=O)c1ccc(/C=C(\C#N)c2ccccn2)cc1	7	102*	10	0	107*
CC(=O)Nc1ccc(CC(=O)Nc2ccc3c(c2)OC2(CCCC2)O3)cc1	-8	46*	-6	0	x
COCC(=O)Nc1ccc2c(c1)OC[C@@H](C)N(CC1CC1)C[C@@H](C)[C@H](OC)CN(C)C2=O	x	-9	x	0	x
